T cruzi inh: blocks replication of Trypanosoma cruzi; actives 1.4% (n = 300,000); T. cruzi beta-gal in NIH3T3, luminescence, 90 h; inhibition, % (concentration not given with the values);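 active means mean inhibition across valid replicates above about 55%, limit read from the data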;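 further: signal also drops with host cell toxicity which is not excluded here; higher percent means less beta-gal luminescence so fewer parasites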
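Material: NIH/3T3 host cells with β-galactosidase reporter T. cruzi; Input: 5,000 host fibroblasts per well; Medium: DMEM, 2% fetal bovine serum; Compound: 50 nL DMSO compound solution per well; Schedule: 3 h host attachment, then at least 90 h co-culture; Detection: luminescent β-galactosidase signal after 60 min lysis.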
MPTP block: blocks calcium-induced mitochondrial swelling | isolated mouse mitochondria, Ca2+ swelling absorbance, 30 min | actives 1.4% (n = 360,000) | inhibition, % at 10 µM;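 active means inhibition of 50% or more, scaled per plate between neutral and stimulator controls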
Lmaj promast: Leishmania major promastigote growth inhibition; Leishmania major promastigotes, resazurin fluorescence viability; inhibition, % at 10 µM; actives 9% (n = 200,000); AID 1063; in the data active means inhibition above about 50%;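 further: promastigotes grown with compound for 44 hours at 28 °C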
Hep lipid drop: hepatic lipid droplet formation modulation; AML12 mouse hepatocytes, oleate lipid droplets, BODIPY imaging; inhibition, % at 6.5 µM; actives 0.4% (n = 240,000);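 active means lipid droplet intensity inhibited by at least 50%, with more than 500 cells counted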
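Material: mouse AML12 hepatocyte cell line, fixed after treatment; Timing: compound with oleate, overnight; Technique: high-content imaging of BODIPY-stained droplets and DAPI nuclei; Probe or stimulus: oleate, 100 µM final; Dosing: compound at 6.5 µM only.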
Redox H2O2 prof: compounds producing H2O2 with reducing agent – biochemical, NIH compound library profiling, artefact control for MLSCN library redox annotation, primary screen. DTT-dependent redox cycling H2O2, phenol red/HRP absorbance; 100% = 100 µM peroxide control, 0% = buffer. activation, % at 10 µM. actives 0.03% (n = 200,000). AID 878;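 active means activation of at least 50% relative to the plate's high and low controls in the primary single-dose screen; inactive means activation below 50%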;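 further: compound incubated with DTT at 0.8 mM final as the reducing agent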
Lipid drop inh: confirmation of inhibitors of hepatic lipid droplet formation | inhibition, % at 5.2 µM | AML12 mouse hepatocytes, BODIPY lipid droplet imaging; droplets induced with 100 µM oleic acid | actives 65% (n = 870) | shares compounds with Hep lipid drop;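 active means inhibition of lipid droplet metric at least 50%, with more than 300 cells in each of four replicates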
AML12 tox img: counter-screen for cytotoxicity in AML12 mouse hepatocytes. shares compounds with Hep lipid drop. DAPI nuclear morphology cytotoxicity imaging; hits give high values; cells fed 100 µM oleate overnight. AID 463200. z-score at 5 µM. actives 3% (n = 870); in the data active means z-score above about 6.3;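 further: compound exposure lasted overnight at 37 °C before fixation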
AML12 tox conf: confirmation of cytotoxicity in AML12 mouse hepatocytes; 530 tested, under 10 active; cytotoxicity, % at 50 µM; AID 463219; AML12 mouse hepatocyte viability, ATP luminescence; cells loaded with 100 µM oleic acid; shares compounds with Hep lipid drop;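 active means cytotoxicity above 50% in each of four replicates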;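 further: compound exposure lasted overnight at 37 °C before the ATP read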
Numbers stand for hits; 0 = inactive; - = not tested or not shown; ! = a repeat was not active. Shown is part of a subset that was picked to be rich in hits.

SMILES | T cruzi inh | MPTP block | Lmaj promast | Hep lipid drop | Redox H2O2 prof | Lipid drop inh | AML12 tox img | AML12 tox conf
Cc1cc(C)c2nc(SCC(=O)N3CC(=O)Nc4ccccc43)c(C#N)cc2c1 | 0 | 0 | 0 | 163 | 0 | 0 | 22 | -
COc1ccc(/C=C/c2nc3ccccc3c(=O)o2)cc1 | 0 | 0 | - | 0 | - | - | - | -
COc1cc2ncnc(NCc3cccs3)c2cc1OC | 0 | 0 | 0 | 52 | 0 | 62 | 15 | -
O=C(NC(c1cccnc1)c1ccc2c(c1)OCO2)C1CCN(CCOc2ccc(Cl)cc2Cl)CC1 (stereo unspecified) | - | 0 | - | - | - | - | - | -
Cc1cccc(Oc2ccc(Cl)cc2N)c1 | 0 | 0 | 0 | 58 | 0 | 0 | 0 | -
CC(C)C[C@H]1CN(CCCC[C@@H]2CNC(=O)C(=O)N2CC2CCCCC2)C(=O)C(=O)N1CCc1ccc(O)cc1 | - | 0 | - | - | - | - | - | -
CC(C)CCOc1ccc(C(=O)NCC(c2ccco2)N(C)C)cc1 (stereo unspecified) | 0 | 0 | - | 54 | - | 0 | 0 | -
CCOc1ccccc1-c1cc(C(=O)N/N=C/c2ccc(O)c(OC)c2)c2ccccc2n1 | 0 | 0 | 58 | 50 | 0 | 72 | 0 | 0
O=C(COC(=O)c1ccccc1[N+](=O)[O-])Nc1nnc(-c2ccccc2)o1 | 0 | 0 | - | - | - | - | - | -
S=C(Nc1ccccc1)N1CCN(Cc2ccccc2)CC1 | 0 | 0 | - | 0 | - | - | - | -
c1ccc2cc(OCCOCCOc3ccc4ccccc4c3)ccc2c1 | 0 | 0 | - | 0 | - | - | - | -
O=C(NCCO)c1cc2ccccc2cc1O | 0 | 0 | 0 | 50! | 0 | 0 | 0 | -
CC(Sc1nc(NCc2ccccc2)nc(N2CCOCC2)n1)C(=O)Nc1ccccc1 (stereo unspecified) | 0 | 0 | 0 | 59 | 0 | 99 | 0 | 0
CCCN1C(=O)c2ccccc2NC1c1ccc(C)cc1 (stereo unspecified) | 0 | 0 | 0 | 0 | 0 | - | - | -
COCCn1c(-c2ccccc2)csc1=Nc1cccnc1 | 0 | 0 | 0 | 0 | 0 | - | - | -
CCN(CC)CCN(C(=O)Cn1nnc(-c2ccc(C)o2)n1)C(C(=O)NC1CCCC1)c1ccc(F)cc1 (stereo unspecified) | 0 | 0 | - | 0 | - | - | - | -
COc1ccc(CCNC(=O)c2cc(-c3ccccc3)c(N3CCOCC3)s2)c(OC)c1OC | 0 | 0 | - | 96 | - | 107 | 0 | 0
CN(CC(=O)Nc1cccc(F)c1)C(=O)CCNC(=O)c1ccco1 | 0 | 0 | - | - | - | - | - | -
CCOc1ccccc1NC(=O)N1CCCC1C(=O)Nc1ccc(-n2cnnn2)c(C)c1 (stereo unspecified) | 0 | 0 | 0 | 74 | 0 | 97 | 0 | 0
COc1ccc(-c2nc(NC(=O)Cn3ccc(C(F)(F)F)n3)sc2C)cc1 | 0 | 0 | 0 | 68 | 0 | 104 | 0 | 0
C=C(C)Cn1c(N2CCC(Cc3ccccc3)CC2)nc2c1c(=O)[nH]c(=O)n2C | 0 | 0 | 78 | 64 | 0 | 107 | 0 | 0
COc1ccc(C2c3c(ccc4ccccc34)Oc3ncn4nc(-c5ccco5)nc4c32)cc1 (stereo unspecified) | 0 | 0 | 0 | 0 | 0 | - | - | -
O=C(CSC1=NC2(CCCCCC2)N=C1c1ccccc1)Nc1ccc2c(c1)OCCO2 | 0 | 0 | 0 | 59 | 0 | 69 | 0 | 0
CC(=O)c1ccc(OCCNS(=O)(=O)c2ccc(-n3cnnn3)c(C)c2)cc1 | 0 | 0 | - | 0 | - | - | - | -
CCOc1ccc(C(=O)OCC(=O)Nc2ccc(SC(F)F)cc2)cc1OCC | 0 | 0 | 0 | 51 | 0 | 72 | 0 | -
CCC(C(=O)NCCc1ccccc1OC)n1nc(C)c2c(C)n(-c3ccccc3)nc2c1=O (stereo unspecified) | 0 | 0 | - | 57 | - | 82 | 0 | 0
CCc1c(C)c(C#N)c2nc3ccccc3n2c1NCCCN(C)C | - | 0 | - | - | - | - | - | -
Cc1cc(C)n(-c2nc3c(c(=O)[nH]c(=O)n3C)n2CC(O)COc2ccc(Cl)cc2Cl)n1 (stereo unspecified) | 0 | 0 | 0 | 52 | 0 | 0 | 0 | -

Source: PubChem
